Published values pooled from the literature.
Each line is one published result; the experiments were not run side by side.
MCU: Calcium uniporter protein, mitochondrial (MCU, Homo sapiens, UniProt Q8NE86)
DRD2: D(2) dopamine receptor (DRD2, Homo sapiens, UniProt P14416)

Compound	target	test	setting	IC50 [nM]
CC(=O)Oc1ccc(-c2coc3c4c(c(CC=C(C)C)c(OC(C)=O)c3c2=O)OC(C)(C)C=C4)cc1OC(C)=O	Serine/threonine-protein kinase mTOR (MTOR, Homo sapiens, UniProt P42345)	enzyme activity, inhibitor, ELISA	–	6200
O=S(=O)([O-])[O-].[Cu+2]	Delta-aminolevulinic acid dehydratase (Homo sapiens, UniProt P13716, C162A/K59N)	enzyme activity, inhibitor, absorbance	pH 8	2200
COc1ccc(C(=O)O)cc1S(=O)(=O)Nc1ccc(C(F)(F)F)cc1N1CCCCC1	Endoplasmic reticulum aminopeptidase 2 (ERAP2, Homo sapiens, UniProt Q6P179, K392N)	enzyme activity, inhibitor	–	44000
NCCN.NCCN.NCCN.[Co+3]	MCU	transporter uptake, inhibitor	–	76
CC(C)C[C@H](NC(=O)[C@H](Cc1ccccc1)NC(=O)c1cnccn1)B(O)O	Neutrophil elastase (ELANE, Homo sapiens, UniProt P08246)	enzyme activity, inhibitor	–	> 33000
CC(C)C[C@H](NC(=O)[C@H](Cc1ccccc1)NC(=O)[C@H](Cc1ccc(O)cc1)NC(=O)CNC(=O)[C@H](CCCCN)NC(=O)[C@H](CO)NC(=O)[C@H](CCC(N)=O)NC(=O)CNC(=O)[C@@H](NC(=O)[C@H](CO)NC(=O)[C@@H]1CCCN1C(=O)[C@H](CO)NC(=O)[C@H](CCC(N)=O)NC(=O)[C@H](Cc1ccc(O)cc1)NC(=O)[C@H](CCC(=O)O)NC(=O)[C@H](C)NC(=O)[C@H](CCCCN)NC(=O)[C@@H](N)Cc1ccccc1)C(C)C)C(=O)N[C@@H](Cc1ccccc1)C(=O)N[C@@H](CCCNC(=N)N)C(=O)N1CCC[C@H]1C(=O)N[C@@H](CCCNC(=N)N)C(=O)N[C@@H](CC(N)=O)C(N)=O	Neuromedin-U receptor 2 (Mus musculus, UniProt Q8BZ39)	ligand displacement, radioligand	cell membranes	0.03
N.N.N.N.N.N.N.N.O=C(O)c1cccc1.O=C(O)c1cccc1.[Fe+2].[Fe+2].[N-3].[Ru+4].[Ru+4].c1cccc1.c1cccc1	MCU	transporter uptake, inhibitor	–	10.5
COc1ccc2[nH]cc(CN3CCC(O)(c4ccc(SC)cc4)CC3)c2c1	DRD2	ion current	–	250
C[C@H](N)Cn1ncc2ccc3c(c21)CCCO3	DRD2	ligand displacement, radioligand	–	> 100000
N.N.N.N.N.N.N.N.O=C(O)c1ccccc1.O=C(O)c1ccccc1.[N-3].[Ru+4].[Ru+4]	MCU	transporter uptake, inhibitor	–	13.9
Brc1cc2c(N3CCNCC3)nccn2c1	Beta-secretase 1 (BACE1, Homo sapiens, UniProt P56817)	enzyme activity, inhibitor, FRET	pH 5	600000
CN[C@@H]1C[C@H]2O[C@@](C)([C@@H]1OC)n1c3ccccc3c3c4c(c5c6ccccc6n2c5c31)C(=O)NC4	Serine/threonine-protein kinase LMTK3 (LMTK3, Homo sapiens, UniProt Q96Q04)	enzyme activity, inhibitor, TR-FRET	–	0.0045
